Reference: the RNAGym collection of RNA variant scans (doi:10.1126/science.aae0568)
Variants at the floor of the assay were thinned out.

B1: tRNA (parent)
chain: GUUCCGUUGGCGUAAUGGUAACGCGUCUCCCUCCUAAGGAGAAGACUGCGGGUUCGAGUCCCGUACGGAACG

Variants of: B1
Test: yeast fitness relative to wild type (ratio to wild type); higher = fitter; tRNA-Arg(CCU), competitive growth, 37 C, YPD
Outline: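 Amplicons of the tRNA-Arg(CCU) gene were sequenced, 100-nucleotide paired-end, from the start population and from each end population of a pooled yeast competition. The competition, in six parallel replicates, lasted 24 hours in YPD at 37°C. Fitness relative to wild type was calculated from changes in genotype frequencies. Genotypes had to have ≥ 100 starting reads, and estimates < 0.5 were set to 0.5.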

Going from GUUUGGUUGGCGUAACGGUAACGGGUCUCCCUCCUAAGGAGCAGACUGCGGGUUCGAGUCCCGUACGGAACG [C4U C5G U16C C24G A42C] to GUUUUGUUGGCGUAAUGAUAACGCAUCUCCCUUCUAAGGAGAAGACUACGGAUUCGAGUCCCGUACGGUACG [C4U C5U G18A G25A C33U G48A G52A A69U], the yeast fitness falls from 0.504 to at most 0.5.

GUUUAGUUGGCGAAAUGGUAACGCGUCUCCUUCUUAAGGAGAAGACUGCGGGUUCGAGUCCCGUAUGGAACG [C4U C5A U13A C31U C34U C66U] and GUUUGGUUGGCGUAACGGUAACGGGUCUCCCUCCUAAGGAGUGGACUGCGGGUUCGAGUCCCGUACGGAACG [C4U C5G U16C C24G A42U A43G] cannot be ordered by yeast fitness: at most 0.5 for the first, at most 0.5 for the second.

First: GUUUCGUUGGGGUAAUGGUAACGCGUCUCCCUCCUAAGGAGAAGUCUGCGGGUUCGAGUCGCGUACGGAACG [C4U C11G A45U C61G]
Second: GUUUCGUUGGGGUAAUGGUAACGCGUCUCGCUCCUAAGGAGAAGACUGCGGGUUCGAGUCCCGUACGGAACG [C4U C11G C30G]
The yeast fitness of the first is higher: 0.518 for the first, at most 0.5 for the second.

Going from GUUUCGUUGGUGUAAUGGUAACGCGUCUCCCUCCUAAGGAGAAGACUGCGGGUUCGAGUCCCGUUCGGAACG [C4U C11U A65U] to GUUUCGUUGGUGUAAUGGUAACGCGUCUCCCUCCUAAGGAGAAGCCUACGGGUUCCAGUCCCGUACGGAACG [C4U C11U A45C G48A G56C], the yeast fitness falls from 0.669 to at most 0.5.

Going from GUUUGGUUGGCGUAAUGGUAACGCGUCUUCCUCCUAAGGAGAAGACUGCGGGUUCGAGUCCCGUACGGAACG [C4U C5G C29U] to GUUUCGUUGGGGUAAUGGUAAGGCGUCUCCCUCCUAAGGAGAAGACUGCGGGUUGGAGUCCCCUACGGAACG [C4U C11G C22G C55G G63C], the yeast fitness falls from 0.541 to at most 0.5.

Going from GUUUGGCUGGCGUAAUGGUAACGGGUCUCCCUCCUAAGGAGACGACUGCGGGUUCGAGUCCCGUACGGAACG [C4U C5G U7C C24G A43C] to GUUUCGUUGGGGUAAUGGUAACGCGUCUACCUCCUAAGGAGAAGACUGCGGGUUCGAGUCCCGUACGGAACG [C4U C11G C29A], the yeast fitness rises from at most 0.5 to 0.597.

GUUUCGUUGGGGUAAUGGUAACGCGUCUCCCUCUUAAGGAGAAGACUGCGGGUUCGAGUACCGUACGGAACG [C4U C11G C34U C60A] and GUUUCGUUGGUGUAAUGGUAACGCCUCUCCCUCCUAAGGAAAAGACUGCGGGUUCGACUCCCGUACGGAACG [C4U C11U G25C G41A G58C] cannot be ordered by yeast fitness: at most 0.5 for the first, at most 0.5 for the second.

GUUUGGUUGGCGUAAUGGUAACGCGUCUCCCUCUUAAGGAGAAGACUGCGGGUACGAGUCCCGUACUGAACG [C4U C5G C34U U54A G67U] and GUUUCGUUGGAGUAAUGGUAACGCGUAUCCCUCCUAAGGAGAAGACUGCGGGUUCGAGUCCAGUACGGAACG [C4U C11A C27A C62A] cannot be ordered by yeast fitness: at most 0.5 for the first, at most 0.5 for the second.

Compared with GUUUCGUUGGGGUAAUGGUAACGCGUCUUCCUCCCAAGGAGAAGACUGCGGGUUCGAGUCCCGUACGGAACG [C4U C11G C29U U35C], GUUUCGUUGGGGUAAUGGUAACGCGUCUCCCUCCUAAGGAGAAGACUGCGGGUUCGAGUCCCGUACGGAACG [C4U C11G] is higher in yeast fitness: at most 0.5 for the first, 0.692 for the second.

Going from GUUUCGUUGGAGUAAUGGUAACGCGUCUCCCUCCUAAGGAGAAGACUGCGGGUUCGAGUCCCGUACGGAACG [C4U C11A] to GUUUCGUUGGUGUAAUGGUAACGCGUCUCCCUCCUAAGGAGAAGACUGCGGGUUCGAGUCCCGUACGGAACG [C4U C11U], the yeast fitness rises from 0.61 to 0.969.

First: GUUUCGUUGGAGUAAUGGUAACGCGGCUCCCUCCUAAGGAGAAGACUGCCGGUUCGAGUCCCGUACGGAACG [C4U C11A U26G G50C]
Second: GUUUUGUUGGCGUAAUGGUAACGCGUGUCCGUCCUAAGGAGAAGACUGCGGGUUCGAGUCCCGUACGGAACG [C4U C5U C27G C31G]
The yeast fitness of the first is higher: 0.536 for the first, at most 0.5 for the second.

First: GUUUCGUUGGGGUAAUGAUAACCCGUCUCCCUCCUAAGGAGAAGACGGCAGGUUCGAGUCCCGUACGGAACG [C4U C11G G18A G23C U47G G50A]
Second: GUUUGGUUGGCGUAAUGGUAACGCGUCCCCCUCCUAAGGAGAAGACUGCGGGUUCGAGUCCCGUACGGAACG [C4U C5G U28C]
The yeast fitness of the first is lower: at most 0.5 for the first, 0.783 for the second.

Compared with GUUUGGUUGGCGUAAUGGUAACGCGUCUCCCUCCUAAGGAGAAGACUCCGGGUUCGAGUCCCGUACGGAACG [C4U C5G G48C], GUUUCGUUGGGGUAAUGGUAACGCGUCUCCCUCUUAAGGAGAAGACUGCGGGCUCGAGUCCCGUACGGAACG [C4U C11G C34U U53C] is lower in yeast fitness: 0.655 for the first, at most 0.5 for the second.

First: GUUUCGUUGGUGUAAUGGUAACGCCUCUCCCUCCUAAGGAAAAGACUGCGGGUCCGAGUCCCGUACGGAACG [C4U C11U G25C G41A U54C]
Second: GUUUCGUUGGAGUAAUGGUAACGCGUCACCUUCCUAAGGAGAAGACUGCGCGUUCGAGUCCCGUACGGAACG [C4U C11A U28A C31U G51C]
The yeast fitness of the first is lower: at most 0.5 for the first, 0.622 for the second.

GUUUGGUUGGCGUAAUGGUAACGCGUCUCCCUCCUAAGGAGAAGACUGCGGGUUCGAGUGCCGUACGGAACG [C4U C5G C60G] and GUUUGGUUGGCGUAAUGGUAACGCGUCUUCCUCCUAAGGAGAAGACUGCGGGUUCGAGUCCCGUGCGGAACG [C4U C5G C29U A65G] cannot be ordered by yeast fitness: at most 0.5 for the first, at most 0.5 for the second.

GUUUUGUUGGCGUAAUGGUAACGCGUCUCCCUCCUAUGGAGAAGAUUGCGGGUUCGAGUCUCGUAUGGAACG [C4U C5U A37U C46U C61U C66U] and GUUUCGUUGGAGUAAUGGUAACGCGUCGCCUUCCUAAGGAGAAGACUGCGCGUUCGAGUCCCGUACGGAACG [C4U C11A U28G C31U G51C] cannot be ordered by yeast fitness: at most 0.5 for the first, at most 0.5 for the second.

GUUUGGUUGGCGUAACGGUAACGGGUCUCCCUCCUAAGGAGCAGACUGCGGGUUCAAGUCCCGUACGGAACG [C4U C5G U16C C24G A42C G56A] and GUUUCGUUGGGGUAAUGGUAACGCGUCUCCCUCCUAAGGAGAAGACUGUGGGUUCGAGUCACGUACGGAACG [C4U C11G C49U C61A] cannot be ordered by yeast fitness: at most 0.5 for the first, at most 0.5 for the second.

Going from GUUUCGUUGGAGUAAUGGUAACGCGUCUCCCUCCUAAGAAGAAGACUGCGAGUUCGAGUCCCGUACGGAACG [C4U C11A G39A G51A] to GUUUCGUUGGUGUAAUGGUAACGCGUCUCCCUCCUAAGGAGAAGACUGCGGGUUCGGGUCCCGUACGGAACG [C4U C11U A57G], the yeast fitness rises from at most 0.5 to 0.684.

GUUUCGUUGGGGUAAUGGUAACGCGUCUCCCUCCUAAGGAGGAGACUGUGGGUUCGAGUCCCGUACGGAUCG [C4U C11G A42G C49U A70U] gave a yeast fitness of at most 0.5.
